Test results: ChEMBL document CHEMBL5576109, “Hydantoin derivative dimers as broad-spectrum antimicrobial agents against ESKAPE pathogens with enhanced killing rate and stability” (RSC Med Chem, 2024)
≈ marks a conversion by molar mass, not a printed value.

What was measured:
[1] = system: Enterococcus faecalis; assay: Antibacterial activity against Enterococcus faecalis ATCC 29212 assessed as reduction bacterial growth after 16 hrs by TECAN SPARK microplate reader analysis; assay type: functional
Procedure, shortened: (§1)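 Single colony grown overnight in 4 mL TSB at 37 °C, diluted 100-fold and grown to mid-log phase. Compounds 2-fold serially diluted in TSB and mixed 1:1 with bacteria in TSB (1 × 10^6 CFU/mL). Incubated 16 h at 37 °C, then A600 read. MIC taken as the lowest concentration giving complete growth inhibition.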

[2] = system: Escherichia coli; assay: Antibacterial activity against Escherichia coli ATCC 25922 assessed as reduction bacterial growth after 16 hrs by TECAN SPARK microplate reader analysis; assay type: functional; procedure, shortened: as §1
[3] = Hemolytic activity in mouse red blood cells assessed as hemolysis incubated for 1 hr by TECAN SPARK microplate reader analysis; assay type: toxicity, cell-based, Erythrocyte; details: red blood cells (erythrocytes)
Procedure, shortened: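 Mouse RBCs washed three times in 1× PBS by centrifugation (3500 rpm, 10 min) and made up as a 5% v/v suspension. Incubated with 2-fold serially diluted compound in PBS for 1 h at 37 °C, then centrifuged. Supernatant diluted in PBS and A540 read. % hemolysis calculated relative to 1% Triton X-100 (100%) and PBS (0%).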

[4] = system: Staphylococcus aureus; assay: Antibacterial activity against Staphylococcus aureus ATCC 29213 assessed as reduction bacterial growth after 16 hrs by TECAN SPARK microplate reader analysis; assay type: functional; procedure, shortened: as §1
[5] = system: Staphylococcus aureus; assay: Antibacterial activity against methicillin-resistant Staphylococcus aureus ATCC 43300 assessed as reduction bacterial growth after 16 hrs by TECAN SPARK microplate reader analysis; assay type: functional
Procedure, shortened: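 Broth microdilution in TSB: single colony grown overnight at 37 °C, diluted 100-fold and grown to mid-log phase. 2-fold serial compound dilutions mixed 1:1 with bacteria at 1 × 10^6 CFU/mL, incubated 16 h at 37 °C, absorbance read at 600 nm. MIC taken as lowest concentration giving complete growth inhibition.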

[6] = system: Klebsiella pneumoniae; assay: Antibacterial activity against Klebsiella pneumoniae ATCC 10031 assessed as reduction bacterial growth after 16 hrs by TECAN SPARK microplate reader analysis; assay type: functional; procedure, shortened: as §1
[7] = system: Pseudomonas aeruginosa; assay: Antibacterial activity against Pseudomonas aeruginosa CMCC 10104 assessed as reduction bacterial growth after 16 hrs by TECAN SPARK microplate reader analysis; assay type: functional; procedure, shortened: as §1
[8] = system: Acinetobacter baumannii; assay: Antibacterial activity against Acinetobacter baumannii ATCC 19606 assessed as reduction bacterial growth after 16 hrs by TECAN SPARK microplate reader analysis; assay type: functional; procedure, shortened: as §1
[9] = system: Bacillus subtilis; assay: Antibacterial activity against Bacillus subtilis ATCC 6633 assessed as reduction bacterial growth after 16 hrs by TECAN SPARK microplate reader analysis; assay type: functional; procedure, shortened: as §1

Molecule | MIC [1] | MIC [2] | HC50 at 1 h [3] | MIC [4] | MIC [5] | MIC [6] | MIC [7] | MIC [8] | MIC [9]
CCCCCCN1C(=O)[C@H](CCCCN)N(Cc2ccc(/C=C/c3ccc(CN4C(=O)N(CCCCCC)C(=O)[C@@H]4CCCCN)cc3)cc2)C1=O | 7.81 µg/mL (≈ 10.9 µM) | 31.2 µg/mL (≈ 43.7 µM) | 43.5 µg/mL | 3.91 µg/mL (≈ 5.47 µM) | 31.2 µg/mL (≈ 43.7 µM) | 3.91 µg/mL (≈ 5.47 µM) | 15.6 µg/mL (≈ 21.8 µM) | 15.6 µg/mL (≈ 21.8 µM) | 7.81 µg/mL (≈ 10.9 µM)
CN[C@H](CC(C)C)C(=O)N[C@H]1C(=O)N[C@@H](CC(N)=O)C(=O)N[C@H]2C(=O)N[C@H]3C(=O)N[C@H](C(=O)N[C@H](C(=O)O)c4cc(O)cc(O)c4-c4cc3ccc4O)[C@H](O)c3ccc(c(Cl)c3)Oc3cc2cc(c3O[C@@H]2O[C@H](CO)[C@@H](O)[C@H](O)[C@H]2O[C@H]2C[C@](C)(N)[C@H](O)[C@H](C)O2)Oc2ccc(cc2Cl)[C@H]1O [VANCOMYCIN] |  | 125 µg/mL (≈ 86.3 µM) |  | 1.95 µg/mL (≈ 1.35 µM) |  |  |  |  | 
CCCCCCN1C(=O)[C@H](CCCCN)N(Cc2ccc3cc(CN4C(=O)N(CCCCCC)C(=O)[C@@H]4CCCCN)ccc3c2)C1=O | 31.2 µg/mL (≈ 47.1 µM) | 15.6 µg/mL (≈ 23.6 µM) | 59.9 µg/mL | 3.91 µg/mL (≈ 5.9 µM) | 15.6 µg/mL (≈ 23.6 µM) | 1.95 µg/mL (≈ 2.94 µM) | 15.6 µg/mL (≈ 23.6 µM) | 31.2 µg/mL (≈ 47.1 µM) | 7.81 µg/mL (≈ 11.8 µM)
COLISTIN |  | 3.91 µg/mL |  | 250 µg/mL |  |  |  |  | 
CCCCCCN1C(=O)[C@H](CCCCN)N(Cc2ccc(CCc3ccc(CN4C(=O)N(CCCCCC)C(=O)[C@@H]4CCCCN)cc3)cc2)C1=O | 7.81 µg/mL (≈ 10.9 µM) | 3.91 µg/mL (≈ 5.45 µM) | 20.9 µg/mL | 1.95 µg/mL (≈ 2.72 µM) | 15.6 µg/mL (≈ 21.8 µM) | 3.91 µg/mL (≈ 5.45 µM) | 125 µg/mL (≈ 174 µM) | 3.91 µg/mL (≈ 5.45 µM) | 7.81 µg/mL (≈ 10.9 µM)
CCCCCCN1C(=O)[C@H](CCCCNC(=N)N)N(Cc2ccc3cc(CN4C(=O)N(CCCCCC)C(=O)[C@@H]4CCCCNC(=N)N)ccc3c2)C1=O | 3.91 µg/mL (≈ 5.23 µM) | 15.6 µg/mL (≈ 20.9 µM) | 117 µg/mL | 3.91 µg/mL (≈ 5.23 µM) | 15.6 µg/mL (≈ 20.9 µM) | 7.81 µg/mL (≈ 10.5 µM) | 15.6 µg/mL (≈ 20.9 µM) | 31.2 µg/mL (≈ 41.8 µM) | 3.91 µg/mL (≈ 5.23 µM)
CC1(C)S[C@@H]2[C@H](NC(=O)Cc3ccccc3)C(=O)N2[C@H]1C(=O)O [PENICILLIN G] |  | 250 µg/mL (≈ 748 µM) |  | 0.98 µg/mL (≈ 2.93 µM) |  |  |  |  | 
CCCCCCN1C(=O)[C@H](CCCCN)N(Cc2cccc(CN3C(=O)N(CCCCCC)C(=O)[C@@H]3CCCCN)c2)C1=O | 62.5 µg/mL (≈ 102 µM) | 250 µg/mL (≈ 408 µM) |  | 31.2 µg/mL (≈ 51 µM) | 250 µg/mL (≈ 408 µM) | 62.5 µg/mL (≈ 102 µM) | 31.2 µg/mL (≈ 51 µM) | 125 µg/mL (≈ 204 µM) | 7.81 µg/mL (≈ 12.7 µM)
CCCCCCCCCCCCN1C(=O)[C@H](CCCCN)N(Cc2ccc(-c3ccc(CN4C(=O)N(CCCCCCCCCCCC)C(=O)[C@@H]4CCCCN)cc3)cc2)C1=O |  | 250 µg/mL (≈ 292 µM) |  | 250 µg/mL (≈ 292 µM) |  |  |  |  | 
CCCCCCN1C(=O)[C@H](CCCCN)N(Cc2cccc(-c3cccc(CN4C(=O)N(CCCCCC)C(=O)[C@@H]4CCCCN)c3)c2)C1=O | 15.6 µg/mL (≈ 22.7 µM) | 3.91 µg/mL (≈ 5.68 µM) | 38 µg/mL | 3.91 µg/mL (≈ 5.68 µM) | 7.81 µg/mL (≈ 11.3 µM) | 7.81 µg/mL (≈ 11.3 µM) | 15.6 µg/mL (≈ 22.7 µM) | 7.81 µg/mL (≈ 11.3 µM) | 7.81 µg/mL (≈ 11.3 µM)
CCCCCCN1C(=O)[C@H](CCCCN)N(Cc2ccc(CN3C(=O)N(CCCCCC)C(=O)[C@@H]3CCCCN)c3ccccc23)C1=O | 62.5 µg/mL (≈ 94.3 µM) | 125 µg/mL (≈ 189 µM) |  | 15.6 µg/mL (≈ 23.6 µM) | 125 µg/mL (≈ 189 µM) | 31.2 µg/mL (≈ 47.1 µM) | 62.5 µg/mL (≈ 94.3 µM) | 125 µg/mL (≈ 189 µM) | 15.6 µg/mL (≈ 23.6 µM)
COc1cccc(OC)c1C(=O)N[C@@H]1C(=O)N2[C@@H]1SC(C)(C)[C@@H]2C(=O)O [METHICILLIN] |  |  |  |  | 250 µg/mL (≈ 657 µM) |  |  |  | 
CO[C@H]1/C=C/O[C@@]2(C)Oc3c(C)c(O)c4c(O)c(c(/C=N/N5CCN(C)CC5)c(O)c4c3C2=O)NC(=O)/C(C)=C\C=C\[C@H](C)[C@H](O)[C@@H](C)[C@@H](O)[C@@H](C)[C@H](OC(C)=O)[C@@H]1C [RIFAMPIN] |  | 7.81 µg/mL (≈ 9.49 µM) |  | 0.12 µg/mL (≈ 0.146 µM) |  |  |  |  | 
CCCCN1C(=O)[C@H](CCCCN)N(Cc2ccc(-c3ccc(CN4C(=O)N(CCCC)C(=O)[C@@H]4CCCCN)cc3)cc2)C1=O | 250 µg/mL (≈ 395 µM) | 125 µg/mL (≈ 198 µM) |  | 62.5 µg/mL (≈ 98.8 µM) | 125 µg/mL (≈ 198 µM) | 15.6 µg/mL (≈ 24.7 µM) | 125 µg/mL (≈ 198 µM) | 62.5 µg/mL (≈ 98.8 µM) | 15.6 µg/mL (≈ 24.7 µM)
CCCCCCCCN1C(=O)[C@H](CCCCN)N(Cc2ccc(-c3ccc(CN4C(=O)N(CCCCCCCC)C(=O)[C@@H]4CCCCN)cc3)cc2)C1=O | 31.2 µg/mL (≈ 41.9 µM) | 250 µg/mL (≈ 336 µM) |  | 31.2 µg/mL (≈ 41.9 µM) | 250 µg/mL (≈ 336 µM) | 62.5 µg/mL (≈ 83.9 µM) | 250 µg/mL (≈ 336 µM) | 62.5 µg/mL (≈ 83.9 µM) | 15.6 µg/mL (≈ 21 µM)
CCCCCCN1C(=O)[C@H](CCCCN)N(Cc2ccc(CN3C(=O)N(CCCCCC)C(=O)[C@@H]3CCCCN)cc2)C1=O | 125 µg/mL (≈ 204 µM) | 250 µg/mL (≈ 408 µM) |  | 31.2 µg/mL (≈ 51 µM) | 250 µg/mL (≈ 408 µM) | 62.5 µg/mL (≈ 102 µM) | 62.5 µg/mL (≈ 102 µM) | 250 µg/mL (≈ 408 µM) | 3.91 µg/mL (≈ 6.38 µM)
CCCCCCN1C(=O)[C@H](CCCCN)N(Cc2ccc(-c3ccc(-c4ccc(CN5C(=O)N(CCCCCC)C(=O)[C@@H]5CCCCN)cc4)cc3)cc2)C1=O | 15.6 µg/mL (≈ 20.4 µM) | 62.5 µg/mL (≈ 81.7 µM) |  | 7.81 µg/mL (≈ 10.2 µM) | 250 µg/mL (≈ 327 µM) | 62.5 µg/mL (≈ 81.7 µM) | 250 µg/mL (≈ 327 µM) | 125 µg/mL (≈ 163 µM) | 3.91 µg/mL (≈ 5.11 µM)
CN(C)[C@@H]1C(O)=C(C(N)=O)C(=O)[C@@]2(O)C(O)=C3C(=O)c4c(O)cccc4[C@@](C)(O)[C@H]3C[C@@H]12 [TETRACYCLINE] |  | 7.81 µg/mL (≈ 17.6 µM) |  | 0.98 µg/mL (≈ 2.21 µM) |  |  |  |  | 
CC1(C)S[C@@H]2[C@H](NC(=O)[C@H](N)c3ccccc3)C(=O)N2[C@H]1C(=O)O [AMPICILLIN] |  | 250 µg/mL (≈ 715 µM) |  | 0.98 µg/mL (≈ 2.8 µM) |  |  |  |  | 
O=C(O)c1cn(C2CC2)c2cc(N3CCNCC3)c(F)cc2c1=O [CIPROFLOXACIN] |  |  |  | 0.39 µg/mL (≈ 1.18 µM) |  |  |  |  | 
